Reference: publication PMC5624507 (Advanced functional materials, 2017)
Bridge positions count the residues as written; N and C are the ends. Peptide text beside a SMILES is read from it.

Tests used:
[1] = physiological solutions; cited from earlier work
αvβ3 integrin = αvβ3 integrin (Homo sapiens, UniProt P05106+P06756); assay: Integrin binding assay; conditions: after 16 h of incubation in 0.1 M ammonium bicarbonate pH 8.5, 37 °C; competitive ELISA
CD13 (aminopeptidase N) = CD13 (aminopeptidase N) (Homo sapiens, UniProt P15144); assay: CD13 enzyme inhibition / steady-state enzyme kinetic analysis; assay type: biochemical; conditions: for effect of glycine N-methylation of the named peptide on CD13 inhibition: methylated vs non-methylated peptide; for inhibition model (affected Km, but not Vmax of CD13): steady-state kinetics, double reciprocal plot
Procedure, shortened: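 Enzyme inhibition was run with methylated and non-methylated peptides. IC50 is the peptide concentration inhibiting 50% of activity, from independent experiments each in duplicate. For steady-state kinetics, initial velocity was measured across varied substrate and peptide amounts and plotted as V versus substrate and as double-reciprocal plots. Ki came from two independent experiments (mean ± SE).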

[2] = assay type: physicochemical; conditions: 37 °C, 0.1 M ammonium bicarbonate, pH 8.5, 16 or 42 h
CD13 = CD13 (Homo sapiens, UniProt P15144); assay: MS analysis of peptides after incubation with CD13; assay type: biochemical; conditions: 40 min incubation with CD13, peptide 30 µM
Procedure, shortened: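 Peptides were incubated with or without CD13 (the no-enzyme incubation served as control), then analysed by MS.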

[3] = test system: CD13+ endothelial cells (HUVEC); assay: Binding of peptide-Qdot605 nanoparticles to cultured HUVEC; assay type: cell-based, human; conditions: peptide coupled to Qdot605 fluorescent nanoparticles, 6 nM, 2 h
Procedure, shortened: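 The control was nanoparticles activated with sulfo-SMCC but lacking peptide. Cell-bound Qdots (red) were imaged by fluorescence microscopy at 400X, with DAPI nuclear counterstain.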

binding to αvβ3 integrin after incubation (αvβ3 integrin)	effect of glycine N-methylation of the named peptide on CD13 inhibition (CD13 (aminopeptidase N))	asparagine deamidation (change of molecular mass by MS) [2]	Ki (CD13 (aminopeptidase N))	inhibition model (affected Km, but not Vmax of CD13) (CD13 (aminopeptidase N))	change in molecular mass upon incubation with CD13 (peptide cleavage) (CD13)	Compound	half-life (deamidation) [1]	binding to CD13+ endothelial cells (HUVEC) [3]
–	–	–	–	–	–	CNGRCG	3 to 5 h	–
could bind	reduction of inhibitory potency	–	–	–	–	cyclo(CNGRGG) [N3]	–	–
could bind	did not impair CD13 binding	complete deamidation	12.4 ± 5.4 µM	competitive inhibition	No change	N=C(N)NCCC[C@@H]1NC(=O)CNC(=O)[C@H](CC(N)=O)NC(=O)CNC(=O)[C@H](CS)NC(=O)CNC1=O [N1, c[CGNGRG]] (cyclo(CGNGRG))	–	could bind
–	–	–	134 ± 28 µM	competitive inhibition	–	N=C(N)NCCC[C@@H]1NC(=O)CNC(=O)[C@H](CC(N)=O)NC(=O)[C@@H](N)CSSC[C@@H](C(=O)O)NC1=O [CNGRC, reference compound] (H-CNGRC-OH; disulfide 1-5; N-terminus and C-terminus assumed)	–	–
